Assay results published in ChEMBL document CHEMBL4715690 (Bioorg Med Chem, 2016).
The source made the active and inactive calls. The calls are words filed in the database; no cut-off is given here.

Tests used:
[1] = target: T1, Hepatocyte growth factor receptor (Homo sapiens, UniProt P08581); experiment: Inhibition of recombinant human His-tagged c-MET expressed in baculovirus expression system assessed as reduction in c-MET phosphorylation at 10 uM using Tyr6 as substrate incubated for 1 hr by Z'-lyte assay relative to control
Outline: (§1)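 Cell-free Z′-LYTE Tyr6 assay with recombinant human wild-type or M1250T mutant c-Met kinase at 2500 ng/mL, plus 200 μM ATP, 4 μM Tyr6 peptide and inhibitor. Reaction ran 1 h at room temperature, followed by protease development for 1 h. Readout was the 445/520 nm emission ratio. IC50 from nonlinear regression of log concentration vs % phosphorylation; n=3/dose.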

[2] = system: MDA-MB-468; experiment: Antiproliferative activity against human MDA-MB-468 cells expressing c-MET assessed as reduction in cell viability incubated for 72 hrs by MTT assay; type: functional, cell-based; details: MDA-MB-468, 72 h
Outline: (§2)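 Cells plated at 1×10⁴/well (6 wells/group) in RPMI-1640 with 10% FBS and left to adhere overnight. They were then switched to serum-free RPMI-1640 with 40 ng/mL HGF as mitogen plus at least four compound concentrations, or DMSO vehicle (final ≤0.1%), for 72 h, refed every other day. MTT (1 mg/mL) was added for 4 h, formazan dissolved in DMSO, and A570 read. Cell number came from a standard curve, survival was expressed versus DMSO, and IC50 was fitted by nonlinear regression.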

[3] = system: MDA-MB-231; experiment: Antiinvasive activity against human MDA-MB-231 cells assessed as reduction in HGF-mediate cell invasion at 15 uM incubated for 24 hrs by fluorescence based assay relative to control; type: functional; set-up: scale not given: the % may be the effect or the level left
Outline: (§3)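 Cells starved 16 h in serum-free RPMI-1640, then 25,000 cells placed in rehydrated basement-membrane inserts. The bottom wells held 5% serum medium with test compound or DMSO vehicle, and invasion was induced with 40 ng/mL HGF. After 24 h at 37 °C, invaded cells were stained with calcein AM and read at ex 485/em 520 nm. Cell number came from a standard curve; triplicates.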

[4] = system: SK-BR-3; experiment: Antiproliferative activity against human SK-BR-3 cells expressing c-MET assessed as reduction in cell viability incubated for 72 hrs by MTT assay; type: functional, cell-based; details: SK-BR-3, 72 h; outline: as §2
[5] = system: MDA-MB-231; experiment: Antiinvasive activity against human MDA-MB-231 cells assessed as reduction in HGF-mediate cell invasion at 30 uM incubated for 24 hrs by fluorescence based assay relative to control; type: functional; set-up: scale not given: the % may be the effect or the level left; outline: as §3
[6] = Antiproliferative activity against human MCF7-DOX cells expressing c-MET assessed as reduction in cell viability incubated for 72 hrs by MTT assay; type: functional, cell-based
Outline: (§4)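 MTT proliferation. Cells in exponential growth were seeded at 1×10⁴/well (6 wells/group) in RPMI-1640 with 10% FBS and left to adhere overnight. They were then switched to serum-free RPMI-1640 with 40 ng/mL HGF as mitogen plus test doses (at least four concentrations) or DMSO vehicle (≤0.1% final), refreshed every other day. After 72 h, 1 mg/mL MTT was added for 4 h, DMSO solubilized, A570 read. Cell number came from a standard curve, and IC50 was fitted by nonlinear regression of log concentration versus % survival.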

[7] = Cytotoxicity against human MCF-10A cells assessed as cell viability at 20 uM incubated for 72 hrs by MTT assay; type: cell-based; details: read-out: Activity
[8] = system: BT-474; experiment: Antiproliferative activity against human BT-474 cells expressing c-MET assessed as reduction in cell viability incubated for 72 hrs by MTT assay; type: functional, cell-based; details: BT-474, 72 h; outline: as §2
[9] = system: MDA-MB-231; experiment: Antiproliferative activity against human MDA-MB-231 cells expressing c-MET assessed as reduction in cell viability incubated for 72 hrs by MTT assay; type: functional, cell-based; details: MDA-MB-231, 72 h; outline: as §4
[10] = system: MCF7; experiment: Antiproliferative activity against human MCF7 cells expressing c-MET assessed as reduction in cell viability incubated for 72 hrs by MTT assay; type: functional, cell-based; details: MCF7, 72 h; outline: as §2
[11] = target: T1, Hepatocyte growth factor receptor; experiment: Inhibition of recombinant human His-tagged c-MET expressed in baculovirus expression system assessed as reduction in c-MET phosphorylation at 5 uM using Tyr6 as substrate incubated for 1 hr by Z'-lyte assay relative to control; outline: as §1
[12] = system: MDA-MB-231; experiment: Antiinvasive activity against human MDA-MB-231 cells assessed as reduction in HGF-mediate cell invasion at 8 uM incubated for 24 hrs by fluorescence based assay relative to control; type: functional; set-up: scale not given: the % may be the effect or the level left; outline: as §3
[13] = system: MDA-MB-231; experiment: Antitumor activity against GFP-tagged human MDA-MB-231 cells xenografted in athymic nude-Foxn1nu/Fox1+ mouse assessed as the reduction in tumor growth at 10 mg/kg, ip dosed 3 times per week for 3 weeks treatment started 14 days of post inoculation; type: functional; details: MDA-MB-231, ip, 504 h, read-out: TGI
Outline: (§5)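 Female athymic nude mice, 4–5 weeks old, received 1×10⁶ MDA-MB-231/GFP cells into the second mammary fat pad (orthotopic), n = 5/group. Dosing was 10 mg/kg i.p. 3×/week or DMSO/saline vehicle, starting on day 14 after inoculation. Tumor volume was taken as L/2 × W², with body weight and clinical signs monitored. Mice were killed on day 33 and tumors excised and weighed.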

[14] = target: Hepatocyte growth factor receptor (Homo sapiens, UniProt P08581, M1250T); experiment: Inhibition of recombinant human His-tagged c-MET M1250T mutant expressed in baculovirus expression system assessed as reduction in c-MET phosphorylation using Tyr6 as substrate incubated for 1 hr by Z'-lyte assay
[15] = target: T1, Hepatocyte growth factor receptor; experiment: Inhibition of recombinant human His-tagged c-MET expressed in baculovirus expression system assessed as reduction in c-MET phosphorylation using Tyr6 as substrate incubated for 1 hr by Z'-lyte assay; outline: as §1
[16] = Toxicity in athymic nude-Foxn1nu/Fox1+ mouse assessed as effect on body weight at 10 mg/kg, ip dosed 3 times per week for 3 weeks treatment started 14 days of post inoculation; type: organism-based; details: in vivo, 504 h; outline: as §5
[17] = system: HL-60; experiment: Cytotoxicity against human HL-60 cells assessed as reduction in cell viability incubated for 72 hrs by MTT assay; type: functional, cell-based; details: HL-60, 72 h
[18] = system: MDA-MB-231; experiment: cells; details: Homo sapiens, MDA-MB-231, 24 h
[19] = target: T1, Hepatocyte growth factor receptor; experiment: Inhibition of c-MET in human MDA-MB-231 cells assessed as reduction in c-MET phosphorylation level at 15 to 30 uM incubated for 48 hrs by Western blot analysis; type: cell-based; details: dose 15-30 µM
Outline: (§6)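 MDA-MB-231 cells seeded at 1×10⁶ per 100 mm dish and left overnight. Cells were treated with compound or DMSO in serum-free medium containing HGF 50 ng/mL for 48 h. RIPA lysates (30 μg protein) were run on SDS-PAGE and transferred to PVDF. Membranes were blocked in 5% BSA/TBST and probed overnight at 4 °C with primary antibodies, then HRP secondary; chemiluminescent detection.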

[20] = system: MDA-MB-231; experiment: Cytotoxicity against human MDA-MB-231 cells assessed as reduction in cell viability at 50 uM incubated for 24 hrs by LDH assay relative to control; type: functional
Outline: (§7)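 MDA-MB-231 cells seeded at 3×10⁴/well and allowed to attach, then treated in triplicate in 5% serum medium for 24 h at 37 °C. Triton X-100 gave maximum release, and […]. Supernatant was reacted with NAD⁺, lactate, INT and diaphorase for 30 min at room temperature, then read at A490. % cytotoxicity was computed relative to spontaneous and maximum release.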

[21] = system: T47D; experiment: Antiproliferative activity against human T47D cells assessed as reduction in cell viability incubated for 72 hrs by MTT assay; type: functional, cell-based
Outline: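 Cells plated at 1×10⁴/well in RPMI-1640 with 10% FBS and left to adhere overnight. They were then fed serum-free RPMI-1640 containing 40 ng/mL HGF and at least four compound concentrations, 6 wells/group, for 72 h, with medium renewed every other day. MTT 1 mg/mL for 4 h, formazan dissolved in DMSO, A570. Cell number came from a standard curve; IC50 from nonlinear regression of log concentration vs % survival relative to DMSO.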

[22] = system: MDA-MB-231; experiment: Antiinvasive activity against human MDA-MB-231 cells assessed as reduction in HGF-mediate cell invasion at 4 uM incubated for 24 hrs by fluorescence based assay relative to control; type: functional; set-up: scale not given: the % may be the effect or the level left; outline: as §3
[23] = Cytotoxicity against human MCF-10A cells assessed as cell viability at 5 uM incubated for 72 hrs by MTT assay; type: cell-based; details: read-out: Activity
[24] = Cytotoxicity against human MCF-10A cells assessed as cell viability at 30 uM incubated for 72 hrs by MTT assay; type: cell-based; details: read-out: Activity
[25] = Cytotoxicity against human MCF-10A cells assessed as cell viability at 10 uM incubated for 72 hrs by MTT assay; type: cell-based; details: read-out: Activity
[26] = system: MDA-MB-231; experiment: Antiinvasive activity against human MDA-MB-231 cells assessed as reduction in HGF-induced cell invasion incubated for 24 hrs by fluorescence based assay; type: functional; outline: as §3
[27] = system: A549; experiment: Cytotoxicity against human A549 cells assessed as reduction in cell viability incubated for 72 hrs by MTT assay; type: functional, cell-based; details: A549, 72 h
[28] = system: MDA-MB-231; experiment: Reduction of c-MET expression level in human MDA-MB-231 cells at 15 to 30 uM incubated for 48 hrs by Western blot analysis; type: functional, cell-based; details: dose 15-30 µM; outline: as §6
[29] = system: MDA-MB-231; experiment: Cytotoxicity against human MDA-MB-231 cells assessed as reduction in cell viability at 25 uM incubated for 24 hrs by LDH assay relative to control; type: functional; outline: as §7
[30] = system: MOLT-4; experiment: Cytotoxicity against human MOLT-4 cells assessed as reduction in cell viability incubated for 72 hrs by MTT assay; type: functional, cell-based; details: MOLT-4, 72 h
[31] = system: Bel-7402; experiment: Cytotoxicity against human Bel-7402 cells assessed as reduction in cell viability incubated for 72 hrs by MTT assay; type: functional, cell-based; details: Bel-7402, 72 h

T1 sequence (P08581 whole entry): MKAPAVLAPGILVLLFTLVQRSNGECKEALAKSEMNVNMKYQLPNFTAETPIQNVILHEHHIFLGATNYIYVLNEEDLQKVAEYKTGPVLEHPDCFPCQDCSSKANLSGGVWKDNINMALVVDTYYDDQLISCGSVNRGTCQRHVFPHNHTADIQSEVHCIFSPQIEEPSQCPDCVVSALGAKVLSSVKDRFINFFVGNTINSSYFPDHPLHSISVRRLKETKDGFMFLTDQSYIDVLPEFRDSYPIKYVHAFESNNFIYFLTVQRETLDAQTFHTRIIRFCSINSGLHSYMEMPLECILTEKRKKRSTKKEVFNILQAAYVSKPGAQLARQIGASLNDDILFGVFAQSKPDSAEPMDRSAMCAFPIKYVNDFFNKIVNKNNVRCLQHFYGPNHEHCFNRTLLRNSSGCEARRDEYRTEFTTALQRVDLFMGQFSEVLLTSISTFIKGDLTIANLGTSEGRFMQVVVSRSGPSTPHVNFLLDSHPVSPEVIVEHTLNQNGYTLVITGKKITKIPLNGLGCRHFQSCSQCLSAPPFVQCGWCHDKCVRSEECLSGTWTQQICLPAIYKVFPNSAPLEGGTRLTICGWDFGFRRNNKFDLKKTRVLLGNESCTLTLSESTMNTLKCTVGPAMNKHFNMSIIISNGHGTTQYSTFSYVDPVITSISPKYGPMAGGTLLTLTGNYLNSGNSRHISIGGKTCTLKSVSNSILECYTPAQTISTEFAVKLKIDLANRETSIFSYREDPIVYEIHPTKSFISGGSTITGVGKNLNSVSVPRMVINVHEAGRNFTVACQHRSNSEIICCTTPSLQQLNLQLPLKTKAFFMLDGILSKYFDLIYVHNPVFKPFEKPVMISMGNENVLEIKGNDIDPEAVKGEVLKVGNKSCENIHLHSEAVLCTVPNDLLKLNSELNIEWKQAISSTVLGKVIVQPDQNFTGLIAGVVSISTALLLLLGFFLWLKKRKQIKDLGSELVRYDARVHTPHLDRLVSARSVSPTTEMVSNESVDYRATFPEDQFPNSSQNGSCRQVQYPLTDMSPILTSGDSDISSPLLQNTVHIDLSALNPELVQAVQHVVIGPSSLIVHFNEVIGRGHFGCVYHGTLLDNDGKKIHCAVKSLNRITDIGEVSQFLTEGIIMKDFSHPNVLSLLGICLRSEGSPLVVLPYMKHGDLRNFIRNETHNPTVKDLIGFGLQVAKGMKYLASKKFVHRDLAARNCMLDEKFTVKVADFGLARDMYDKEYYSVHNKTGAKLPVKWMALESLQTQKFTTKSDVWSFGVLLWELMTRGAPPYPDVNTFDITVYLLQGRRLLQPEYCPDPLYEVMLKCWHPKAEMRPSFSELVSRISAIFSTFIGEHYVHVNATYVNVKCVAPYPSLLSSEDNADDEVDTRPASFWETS
Chain of Hepatocyte growth factor receptor (Homo sapiens, UniProt P08581, M1250T) (P08581 whole entry M1250T): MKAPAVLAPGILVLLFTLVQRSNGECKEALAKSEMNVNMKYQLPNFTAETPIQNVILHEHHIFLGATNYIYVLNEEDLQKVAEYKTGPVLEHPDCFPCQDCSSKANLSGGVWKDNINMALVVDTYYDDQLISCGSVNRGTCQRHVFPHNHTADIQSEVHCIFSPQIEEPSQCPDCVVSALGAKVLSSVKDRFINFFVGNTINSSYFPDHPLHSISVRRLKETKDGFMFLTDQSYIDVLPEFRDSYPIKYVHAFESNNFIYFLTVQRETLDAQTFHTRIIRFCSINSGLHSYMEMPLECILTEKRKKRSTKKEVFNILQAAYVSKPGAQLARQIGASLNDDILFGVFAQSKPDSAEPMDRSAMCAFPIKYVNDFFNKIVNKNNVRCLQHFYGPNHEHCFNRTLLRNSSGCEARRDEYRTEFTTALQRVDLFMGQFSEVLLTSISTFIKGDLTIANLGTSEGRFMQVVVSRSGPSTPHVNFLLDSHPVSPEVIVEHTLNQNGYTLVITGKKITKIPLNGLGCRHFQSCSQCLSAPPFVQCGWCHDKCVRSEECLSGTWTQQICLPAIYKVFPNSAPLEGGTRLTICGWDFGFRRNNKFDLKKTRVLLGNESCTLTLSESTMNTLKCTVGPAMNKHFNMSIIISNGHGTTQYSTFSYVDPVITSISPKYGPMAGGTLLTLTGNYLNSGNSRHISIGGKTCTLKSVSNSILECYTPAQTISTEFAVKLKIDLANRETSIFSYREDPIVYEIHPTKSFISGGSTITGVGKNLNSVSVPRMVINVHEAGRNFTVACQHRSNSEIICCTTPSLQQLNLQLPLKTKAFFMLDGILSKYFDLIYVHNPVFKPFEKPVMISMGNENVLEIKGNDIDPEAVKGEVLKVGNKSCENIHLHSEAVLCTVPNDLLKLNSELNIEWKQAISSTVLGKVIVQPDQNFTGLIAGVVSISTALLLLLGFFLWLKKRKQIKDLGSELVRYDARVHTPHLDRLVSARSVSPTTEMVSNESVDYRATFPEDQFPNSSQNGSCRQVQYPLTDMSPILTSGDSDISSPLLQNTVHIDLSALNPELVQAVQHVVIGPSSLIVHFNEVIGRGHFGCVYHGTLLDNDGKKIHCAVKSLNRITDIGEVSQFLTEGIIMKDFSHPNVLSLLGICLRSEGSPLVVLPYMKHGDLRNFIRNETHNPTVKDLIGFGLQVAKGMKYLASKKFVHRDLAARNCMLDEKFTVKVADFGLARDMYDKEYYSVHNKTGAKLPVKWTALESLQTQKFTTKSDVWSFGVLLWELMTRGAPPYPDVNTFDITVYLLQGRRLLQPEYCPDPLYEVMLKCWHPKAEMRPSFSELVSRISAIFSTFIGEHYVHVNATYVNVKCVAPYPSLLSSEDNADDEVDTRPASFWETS

Row | SMILES | inhibition [1] [%] | IC50 [2] [µM] | Activity [3] [%] | IC50 [4] [µM] | Activity [5] [%] | IC50 [6] [µM] | viability at 72 h, 20 µM [7] [%] | IC50 [8] [µM] | IC50 [9] [µM] | IC50 [10] [µM] | inhibition [11] [%] | IC50 [17] [µM] | IC50 [27] [µM] | also measured
1 | C=CC(C)(C)[C@@]12C[C@H]3C(=O)N/C(=C/c4c[nH]cn4)C(=O)N3[C@@H]1Nc1ccccc12 [ROQUEFORTINE C] | 59.7 | 28.6 | 47.6 | 23.4 | 79.3 | 24.4 | 98.4 | 29.6 | 23.5 | 21.7 | 39.7 | – | – | –
2 | C=CC(C)(C)[C@@]12C=C(O)C(=O)N3/C(=C/c4cnc[nH]4)C(=O)N[C@]31N(OC)c1ccccc12 | 88 | 8.9 | – | 2.8 | – | 3.2 | 74.4 | 2.7 | 6.8 | 1.9 | 56.3 | 7.4 | 19.9 | Activity [12]: 57.5%; inhibition in vivo at 10 mg/kg [13]: 65%; IC50 [14]: 2.1 µM; IC50 [15]: 4.2 µM; inhibition [15]: Dose-dependent effect; Activity [16]: Non-Toxic; IC50 [18]: 1.8 µM; inhibition [19]: Active; inhibition at 50 µM [20]: 9.4%; IC50 [21]: > 40 µM; Activity [22]: 30.7%; viability at 72 h, 5 µM [23]: 100%; viability at 72 h, 30 µM [24]: 48.9%; viability at 72 h, 10 µM [25]: 98.8%; Activity [26]: Dose-dependent effect; inhibition [28]: inactive; inhibition at 25 µM [29]: 2.5%
3 | O=C1N[C@@H](Cc2c[nH]c3ccccc23)C(=O)N/C1=C/c1cnc[nH]1 | 10.2 | 40 | 46.1 | 40 | 83 | 23.8 | – | 40 | 31.8 | 40 | 0 | – | – | –
4 | C=CC(C)(C)[C@@]12C=C(O)C(=O)N3/C(=C/c4cn([C@H]5C[C@@]6(O)O[C@@H]7C[C@@]6(C)[C@]6(C[C@]8(C)CCC(C)(C)[C@@H]8[C@@H]76)[C@@H]5C)cn4)C(=O)N[C@]31N(OC)c1ccccc12 | – | – | – | – | – | – | – | – | – | – | – | 1.8 | 1.8 | IC50 [30]: 1.8 µM; IC50 [31]: 1.8 µM
